Paper PMC7931189 (ACS Omega, 2021)
“Also recorded” adds a separate entry of the source.

Experiments:
[1] = system: human colorectal carcinoma cells (HCT-116); experiment: Antiproliferative activity by the MTT assay, HCT-116; format: cell-based; details: for IC50: Homo sapiens, HCT-116, 48 h, read-out: IC50 HCT-116; for inhibitory action on HCT-116 cells: MTT, 48 h post treatment, result in words
Summary of the method: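 HCT-116 cells grown in DMEM with L-glutamine, fetal bovine serum, selenium chloride and penicillin-streptomycin; exposed to test compound at 0.06–0.7 mg/mL for 48 h, untreated wells as control. MTT (5.0 mg/mL) added for 4 h, then DMSO; absorbance read at 570 nm. Percent viability calculated relative to control; one-way ANOVA with Student's t-test for p-values.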

HCT-116 cells = experiment: Nuclear DNA staining; format: cell-based, human; details: 0.1 mg/mL, 48 h, compared to nontreated control
Summary of the method: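 HCT-116 cells exposed to test compound at 0.1 mg/mL for 48 h alongside untreated controls. Cells then fixed in 4% paraformaldehyde, permeabilised with Triton X-100 in PBS and stained with DAPI. Nuclei imaged by confocal scanning microscopy at 200× magnification and scored for loss of staining, condensation and disintegration.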

| Structure (SMILES) | IC50 [1] | inhibitory action on HCT-116 cells [1] | nuclear staining / nuclear disintegration of DAPI stained HCT-116 cells (HCT-116 cells) |
| --- | --- | --- | --- |
| CC(C)(C(=O)O)C(O)c1ccc(Cl)cc1 (stereo not shown) [compound 1, 3-(4-chlorophenyl)-3-hydroxy-2,2-dimethylpropanoic acid] | 1270 ± 40 µM | showed inhibitory activities | – |
| CC(C)(C(=O)NN)C(O)c1ccc(Cl)cc1 (stereo not shown) [compound 2, 3-(4-chlorophenyl)-3-hydroxy-2,2-dimethylpropanehydrazide] | 1650 ± 60 µM | showed inhibitory activities | – |
| CN(C)c1ccc(C=NNC(=O)C(C)(C)C(O)c2ccc(Cl)cc2)cc1 (stereo not shown) [compound 3, 3-(4-chlorophenyl)-N′-(4-(dimethylamino)benzylidene)-3-hydroxy-2,2-dimethylpropanehydrazide] | 267 ± 30 µM | showed inhibitory activities | significant loss (arrows) of staining; also recorded: significant loss of nuclear staining |
